Measurements as given in ChEMBL document CHEMBL1926642, “Relevance of the C-5 position to schweinfurthin induced cytotoxicity” (2011).

Columns and labels:
Assay type in all cases: functional
CAKI-1 = experiment: Cytotoxicity against human Caki1 cells assessed as cell growth at 10 uM after 48 hrs by sulforhodamine B assay relative to control; conditions: CAKI-1, 48 h, read-out: Activity
Procedure, shortened: (§1)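 Compounds went through the NCI 60 cell-line screen, whose current protocol tests first at a single dose.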

RXF 393 = experiment: Cytotoxicity against human RXF393 cells assessed as cell growth at 10 uM after 48 hrs by sulforhodamine B assay relative to control; conditions: RXF 393, 48 h, read-out: Activity; procedure, shortened: as §1
SN12C = experiment: Cytotoxicity against human SN12C cells assessed as cell growth at 10 uM after 48 hrs by sulforhodamine B assay relative to control; conditions: read-out: Activity; procedure, shortened: as §1
UO-31 = experiment: Cytotoxicity against human UO31 cells assessed as cell growth at 10 uM after 48 hrs by sulforhodamine B assay relative to control; conditions: UO-31, 48 h, read-out: Activity
PC-3 = experiment: Cytotoxicity against human PC3 cells assessed as cell growth at 10 uM after 48 hrs by sulforhodamine B assay relative to control; conditions: PC-3, 48 h, read-out: Activity; procedure, shortened: as §1
MCF7 = experiment: Cytotoxicity against human MCF7 cells assessed as cell growth at 10 uM after 48 hrs by sulforhodamine B assay relative to control; conditions: MCF7, 48 h, read-out: Activity; procedure, shortened: as §1
MDA-MB-231 = experiment: Cytotoxicity against human MDA-MB-231/ATCC cells assessed as cell growth at 10 uM after 48 hrs by sulforhodamine B assay relative to control; conditions: MDA-MB-231, 48 h, read-out: Activity; procedure, shortened: as §1
BT-549 = experiment: Cytotoxicity against human BT549 cells assessed as cell growth at 10 uM after 48 hrs by sulforhodamine B assay relative to control; conditions: BT-549, 48 h, read-out: Activity; procedure, shortened: as §1
T47D = experiment: Cytotoxicity against human T47D cells assessed as cell growth at 10 uM after 48 hrs by sulforhodamine B assay relative to control; conditions: read-out: Activity
K562 = experiment: Cytotoxicity against human K562 cells assessed as cell growth at 10 uM after 48 hrs by sulforhodamine B assay relative to control; conditions: K562, 48 h, read-out: Activity; procedure, shortened: as §1
RPMI-8226 = experiment: Cytotoxicity against human RPMI8226 cells assessed as cell growth at 10 uM after 48 hrs by sulforhodamine B assay relative to control; conditions: RPMI-8226, 48 h, read-out: Activity; procedure, shortened: as §1
A549 = experiment: Cytotoxicity against human A549/ATCC cells assessed as cell growth at 10 uM after 48 hrs by sulforhodamine B assay relative to control; conditions: A549, 48 h, read-out: Activity; procedure, shortened: as §1
EKVX = experiment: Cytotoxicity against human EKVX cells assessed as cell growth at 10 uM after 48 hrs by sulforhodamine B assay relative to control; conditions: read-out: Activity; procedure, shortened: as §1
NCI-H23 = experiment: Cytotoxicity against human NCI-H23 cells assessed as cell growth at 10 uM after 48 hrs by sulforhodamine B assay relative to control; conditions: NCI-H23, 48 h, read-out: Activity; procedure, shortened: as §1
NCI-H322M = experiment: Cytotoxicity against human NCI-H322M cells assessed as cell growth at 10 uM after 48 hrs by sulforhodamine B assay relative to control; conditions: read-out: Activity; procedure, shortened: as §1
COLO 205 = experiment: Cytotoxicity against human COLO205 cells assessed as cell growth at 10 uM after 48 hrs by sulforhodamine B assay relative to control; conditions: COLO 205, 48 h, read-out: Activity; procedure, shortened: as §1
HCC 2998 = experiment: Cytotoxicity against human HCC2998 cells assessed as cell growth at 10 uM after 48 hrs by sulforhodamine B assay relative to control; conditions: HCC 2998, 48 h, read-out: Activity; procedure, shortened: as §1
HCT-15 = experiment: Cytotoxicity against human HCT15 cells assessed as cell growth at 10 uM after 48 hrs by sulforhodamine B assay relative to control; conditions: HCT-15, 48 h, read-out: Activity; procedure, shortened: as §1
HT-29 = experiment: Cytotoxicity against human HT-29 cells assessed as cell growth at 10 uM after 48 hrs by sulforhodamine B assay relative to control; conditions: HT-29, 48 h, read-out: Activity; procedure, shortened: as §1
SF-295 = experiment: Cytotoxicity against human SF295 cells assessed as cell growth at 10 uM after 48 hrs by sulforhodamine B assay relative to control; conditions: SF-295, 48 h, read-out: Activity; procedure, shortened: as §1
SNB-19 = experiment: Cytotoxicity against human SNB19 cells assessed as cell growth at 10 uM after 48 hrs by sulforhodamine B assay relative to control; conditions: SNB-19, 48 h, read-out: Activity; procedure, shortened: as §1
U-251 = experiment: Cytotoxicity against human U251 cells assessed as cell growth at 10 uM after 48 hrs by sulforhodamine B assay relative to control; conditions: U-251, 48 h, read-out: Activity
M14 = experiment: Cytotoxicity against human M14 cells assessed as cell growth at 10 uM after 48 hrs by sulforhodamine B assay relative to control; conditions: M14, 48 h, read-out: Activity; procedure, shortened: as §1
MDA-MB-435 = experiment: Cytotoxicity against human MDA-MB-435 cells assessed as cell growth at 10 uM after 48 hrs by sulforhodamine B assay relative to control; conditions: MDA-MB-435, 48 h, read-out: Activity; procedure, shortened: as §1
SK-MEL-2 = experiment: Cytotoxicity against human SK-MEL-2 cells assessed as cell growth at 10 uM after 48 hrs by sulforhodamine B assay relative to control; conditions: SK-MEL-2, 48 h, read-out: Activity; procedure, shortened: as §1
SK-MEL-28 = experiment: Cytotoxicity against human SK-MEL-28 cells assessed as cell growth at 10 uM after 48 hrs by sulforhodamine B assay relative to control; conditions: SK-MEL-28, 48 h, read-out: Activity; procedure, shortened: as §1
UACC-257 = experiment: Cytotoxicity against human UACC257 cells assessed as cell growth at 10 uM after 48 hrs by sulforhodamine B assay relative to control; conditions: UACC-257, 48 h, read-out: Activity
UACC-62 = experiment: Cytotoxicity against human UACC62 cells assessed as cell growth at 10 uM after 48 hrs by sulforhodamine B assay relative to control; conditions: UACC-62, 48 h, read-out: Activity
IGROV-1 = experiment: Cytotoxicity against human IGROV1 cells assessed as cell growth at 10 uM after 48 hrs by sulforhodamine B assay relative to control; conditions: IGROV-1, 48 h, read-out: Activity; procedure, shortened: as §1
OVCAR-4 = experiment: Cytotoxicity against human OVCAR4 cells assessed as cell growth at 10 uM after 48 hrs by sulforhodamine B assay relative to control; conditions: OVCAR-4, 48 h, read-out: Activity; procedure, shortened: as §1
OVCAR-5 = experiment: Cytotoxicity against human OVCAR5 cells assessed as cell growth at 10 uM after 48 hrs by sulforhodamine B assay relative to control; conditions: OVCAR-5, 48 h, read-out: Activity; procedure, shortened: as §1
OVCAR-8 = experiment: Cytotoxicity against human OVCAR8 cells assessed as cell growth at 10 uM after 48 hrs by sulforhodamine B assay relative to control; conditions: OVCAR-8, 48 h, read-out: Activity; procedure, shortened: as §1
NCI/ADR-RES = experiment: Cytotoxicity against human NCI/ADR-RES cells assessed as cell growth at 10 uM after 48 hrs by sulforhodamine B assay relative to control; conditions: read-out: Activity; procedure, shortened: as §1
SK-OV-3 = experiment: Cytotoxicity against human SKOV3 cells assessed as cell growth at 10 uM after 48 hrs by sulforhodamine B assay relative to control; conditions: SK-OV-3, 48 h, read-out: Activity; procedure, shortened: as §1

SMILES	growth at 10 µM (CAKI-1) [%]	growth at 10 µM (RXF 393) [%]	growth at 10 µM (SN12C) [%]	growth at 10 µM (UO-31) [%]	growth at 10 µM (PC-3) [%]	growth at 10 µM (MCF7) [%]	growth at 10 µM (MDA-MB-231) [%]	growth at 10 µM (BT-549) [%]	growth at 10 µM (T47D) [%]	growth at 10 µM (K562) [%]	growth at 10 µM (RPMI-8226) [%]	growth at 10 µM (A549) [%]	growth at 10 µM (EKVX) [%]	growth at 10 µM (NCI-H23) [%]	growth at 10 µM (NCI-H322M) [%]	growth at 10 µM (COLO 205) [%]	growth at 10 µM (HCC 2998) [%]	growth at 10 µM (HCT-15) [%]	growth at 10 µM (HT-29) [%]	growth at 10 µM (SF-295) [%]	further results
COCc1cc(/C=C/c2cc(O)c(C/C=C(\C)CCC=C(C)C)c(OC)c2)cc2c1O[C@]1(C)CC[C@@H](O)C(C)(C)[C@H]1C2	118	88	96.2	98.4	79	103	81.3	193	106	72	65.9	104	118	100	167	130	99.3	84.2	47.9	133	growth at 10 µM (SNB-19): 96.4%; growth at 10 µM (U-251): 83.6%; growth at 10 µM (M14): 117%; growth at 10 µM (MDA-MB-435): 120%; growth at 10 µM (SK-MEL-2): 109%; growth at 10 µM (SK-MEL-28): 118%; growth at 10 µM (UACC-257): 116%; growth at 10 µM (UACC-62): 90.7%; growth at 10 µM (IGROV-1): 65.3%; growth at 10 µM (OVCAR-4): 108%; growth at 10 µM (OVCAR-5): 114%; growth at 10 µM (OVCAR-8): 103%; growth at 10 µM (NCI/ADR-RES): 100%; growth at 10 µM (SK-OV-3): 145%
COc1cc(/C=C/c2cc(Br)c3c(c2)C[C@@H]2C(C)(C)[C@H](O)CC[C@@]2(C)O3)cc(O)c1C/C=C(\C)CCC=C(C)C	107	80.7	101	91	87.6	102	96.6	108	109	79.9	75	94.7	107	103	102	126	103	96.1	74.5	109	growth at 10 µM (SNB-19): 106%; growth at 10 µM (U-251): 86.3%; growth at 10 µM (M14): 107%; growth at 10 µM (MDA-MB-435): 109%; growth at 10 µM (SK-MEL-2): 112%; growth at 10 µM (SK-MEL-28): 106%; growth at 10 µM (UACC-257): 100%; growth at 10 µM (UACC-62): 104%; growth at 10 µM (IGROV-1): 63.1%; growth at 10 µM (OVCAR-4): 110%; growth at 10 µM (OVCAR-5): 105%; growth at 10 µM (OVCAR-8): 108%; growth at 10 µM (NCI/ADR-RES): 105%; growth at 10 µM (SK-OV-3): 116%
